Tests used:
[1] = molecular target: T1, Prostaglandin G/H synthase 1 (Ovis aries, UniProt P05979); test: Inhibition of ovine COX1 assessed as inhibition of PGF2alpha production from PGH2 by enzyme immuno assay
T1 sequence (P05979 whole entry): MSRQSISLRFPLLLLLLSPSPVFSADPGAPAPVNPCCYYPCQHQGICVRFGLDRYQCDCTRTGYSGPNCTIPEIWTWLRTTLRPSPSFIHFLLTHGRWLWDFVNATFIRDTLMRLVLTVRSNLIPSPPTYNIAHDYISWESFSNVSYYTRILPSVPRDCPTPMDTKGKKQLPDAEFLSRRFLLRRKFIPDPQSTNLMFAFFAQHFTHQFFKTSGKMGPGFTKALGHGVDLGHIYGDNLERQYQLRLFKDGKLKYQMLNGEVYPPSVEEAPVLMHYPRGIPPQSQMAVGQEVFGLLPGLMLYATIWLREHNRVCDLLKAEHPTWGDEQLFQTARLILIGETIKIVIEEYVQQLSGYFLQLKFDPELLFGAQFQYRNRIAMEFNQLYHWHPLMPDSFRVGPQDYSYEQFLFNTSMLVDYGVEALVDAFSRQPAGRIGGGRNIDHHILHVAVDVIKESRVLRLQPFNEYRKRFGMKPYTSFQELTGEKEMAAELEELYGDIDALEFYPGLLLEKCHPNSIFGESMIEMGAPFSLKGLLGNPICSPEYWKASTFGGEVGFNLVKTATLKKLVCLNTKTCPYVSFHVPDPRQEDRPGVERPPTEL
Procedure, shortened: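 Ovine COX-1 in Tris-HCl buffer, pH 8.0, with heme, preincubated 10 min at 37 °C. Arachidonic acid started the reaction, which was stopped after 2 min with 1 M HCl. PGH₂ was reduced to PGF2α with stannous chloride, and PGF2α was quantified by competitive EIA with an AChE tracer and Ellman's reagent. IC50 came from concentration–inhibition curves, duplicate determinations.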

[2] = Selectivity index, ratio of IC50 for ovine COX1 to IC50 for human recombinant COX2
[3] = molecular target: T2, Prostaglandin G/H synthase 2 (Homo sapiens, UniProt P35354); test: Inhibition of human recombinant COX2 assessed as inhibition of PGF2alpha production from PGH2 by enzyme immunoassay
T2 sequence (P35354 whole entry): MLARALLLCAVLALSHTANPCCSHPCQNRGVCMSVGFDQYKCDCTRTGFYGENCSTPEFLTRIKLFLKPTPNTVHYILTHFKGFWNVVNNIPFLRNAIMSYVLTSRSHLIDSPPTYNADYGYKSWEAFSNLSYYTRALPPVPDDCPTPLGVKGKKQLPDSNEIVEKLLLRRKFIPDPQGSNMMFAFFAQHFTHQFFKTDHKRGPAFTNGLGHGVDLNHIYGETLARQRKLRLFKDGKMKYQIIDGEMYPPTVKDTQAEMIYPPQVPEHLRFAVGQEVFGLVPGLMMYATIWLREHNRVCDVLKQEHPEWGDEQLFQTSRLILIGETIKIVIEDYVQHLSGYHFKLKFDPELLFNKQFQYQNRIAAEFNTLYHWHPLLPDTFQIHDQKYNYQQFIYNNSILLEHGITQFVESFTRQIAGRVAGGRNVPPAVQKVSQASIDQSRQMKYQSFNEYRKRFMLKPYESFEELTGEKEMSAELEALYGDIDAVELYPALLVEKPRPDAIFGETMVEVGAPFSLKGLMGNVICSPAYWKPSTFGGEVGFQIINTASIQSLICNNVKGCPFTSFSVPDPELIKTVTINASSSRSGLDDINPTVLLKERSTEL

IC50 [1] [µM]	Ratio IC50 [2]	IC50 [3] [µM]	SMILES
96.4	1.23	78.2	NS(=O)(=O)c1ccc(NN2C(=O)CSC2c2ccccc2)cc1 (stereo not given)
54.5	1.05	51.8	NS(=O)(=O)c1ccc(NN2C(=O)CSC2c2ccc(C(F)(F)F)cc2)cc1 (stereo not given)
62.7	1.38	45.4	CS(=O)(=O)c1ccc(NN2C(=O)CSC2c2ccc(F)cc2)cc1 (stereo not given)
61.1	1.61	37.8	CS(=O)(=O)c1ccc(NN2C(=O)CSC2c2ccc(C(F)(F)F)cc2)cc1 (stereo not given)
38.9	0.85	45.5	NS(=O)(=O)c1ccc(NN2C(=O)CSC2c2ccc(Cl)cc2)cc1 (stereo not given)
105	7.27	14.4	Cc1ccc(C2SCC(=O)N2Nc2ccc(S(C)(=O)=O)cc2)cc1 (stereo not given)
42.1	0.67	63	NS(=O)(=O)c1ccc(NN2C(=O)CSC2c2ccc(F)cc2)cc1 (stereo not given)
83	0.68	122	CS(=O)(=O)c1ccc(NN2C(=O)CSC2c2ccc(Cl)cc2)cc1 (stereo not given)
63.2	3.16	20	CS(=O)(=O)c1ccc(NN2C(=O)CSC2c2ccccc2)cc1 (stereo not given)
85.5	3.49	24.5	Cc1ccc(C2SCC(=O)N2Nc2ccc(S(N)(=O)=O)cc2)cc1 (stereo not given)
